The text below walks through data of ChEMBL document CHEMBL1275556, “High prevalence of plasmid-mediated quinolone resistance genes qnr and aac(6')-Ib-cr in clinical isolates of Enterobacteriaceae from nine teaching hospitals in China” (2008).

Values after ≈ are worked out from the molar mass of the structure shown.

Test [1] has as its system Klebsiella pneumoniae. In words: Antimicrobial activity against aac(6')-Ib-cr-negative Klebsiella pneumoniae SY22 harboring GyrA S83I, ParC S80I mutant, wild-type GyrB and qnrS genes by agar dilution method in presence of Tazobactam. In kind it is functional. In a few lines:
(§1)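 MICs measured by CLSI agar dilution (M7-A7) and interpreted against CLSI M100-S17 breakpoints. Strains were clinical Enterobacteriaceae isolates or the azide-resistant E. coli J53 recipient.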

Test [2] relates to Klebsiella pneumoniae. In words: Antimicrobial activity against aac(6')-Ib-cr-positive Klebsiella pneumoniae GZ40T harboring qnrB gene by agar dilution method in presence of Tazobactam. In kind it is functional. A digest of the protocol:
(§2)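 MICs were determined by the CLSI agar dilution method (M7-A7) and interpreted against CLSI M100-S17 breakpoints.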

The test system of test [3] is Citrobacter freundii. The test can be described thus: Antimicrobial activity against aac(6')-Ib-cr-positive Citrobacter freundii PU55 harboring GyrA T83I, ParC S80I mutant, wild-type GyrB, qnrA genes by agar dilution method in presence of Tazobactam. In kind it is functional. A digest of the protocol:
(§3)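 MICs were determined by CLSI agar dilution (M7-A7) and interpreted by CLSI M100-S17 breakpoints. The curator's line names the β-lactamase inhibitor added.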

The test system of test [4] is Klebsiella pneumoniae. The test can be described thus: Antimicrobial activity against aac(6')-Ib-cr-positive Klebsiella pneumoniae JN132 harboring GyrA S83I, ParC S80I mutant, wild-type GyrB and qnrB genes by agar dilution method in presence of Tazobactam. In kind it is functional. A digest of the protocol:
as §1
In general terms: In agar dilution the substance is mixed into plates at graded concentrations.

In test [5] the test system is Enterobacter cloacae. In words: Antimicrobial activity against aac(6')-Ib-cr-negative Enterobacter cloacae FJ61 harboring GyrA S83I, GyrA D87A, ParC S80I mutant, wild-type GyrB and qnrS genes by agar dilution method in presence of Tazobactam. The test is classed as functional. In a few lines:
as §2

The test system of test [6] is Escherichia coli. The test can be described thus: Antimicrobial activity against aac(6')-Ib-cr-negative Escherichia coli PU12T harboring wild-type GyrA, GyrB, ParC and qnrS genes by agar dilution method in presence of Tazobactam. The test is classed as functional. A digest of the protocol:
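Transconjugants came from conjugation of qnr and/or aac(6')-Ib-cr donors into azide-resistant E. coli J53. […] MICs were measured by CLSI agar dilution (M7-A7) and interpreted per M100-S17.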

Test [7] relates to Citrobacter freundii. The test can be described thus: Antimicrobial activity against aac(6')-Ib-cr-positive Citrobacter freundii TJ15T harboring wild-type GyrA, ParC, GyrB genes by agar dilution method in presence of Tazobactam. In kind it is functional. In a few lines: as §2
The subject of test [8] is Citrobacter freundii. In words: Antimicrobial activity against aac(6')-Ib-cr-positive Citrobacter freundii JS33T harboring qnrA gene by agar dilution method in presence of Tazobactam. In kind it is functional. A digest of the protocol:
as §2

Test [9] deals with Citrobacter freundii. The test can be described thus: Antimicrobial activity against aac(6')-Ib-cr-positive Citrobacter freundii JN1 harboring GyrA T83I, ParC S80I mutant, wild-type GyrB and qnrA genes by agar dilution method. The test is classed as functional. In a few lines:
as §2

Test [10] relates to Citrobacter freundii. The test can be described thus: Antimicrobial activity against aac(6')-Ib-cr-positive Citrobacter freundii TJ15T harboring wild-type GyrA, ParC, GyrB genes by agar dilution method. In kind it is functional. A digest of the protocol:
as §2

Test [11] deals with Citrobacter freundii. The test can be described thus: Antimicrobial activity against aac(6')-Ib-cr-negative Citrobacter freundii JN64 harboring GyrA T83I, wild-type ParC, GyrB and qnrA genes by agar dilution method in presence of clavulanic acid. In kind it is functional. A digest of the protocol:
as §2

Test [12] deals with Enterobacter cloacae. The test can be described thus: Antimicrobial activity against aac(6')-Ib-cr-negative Enterobacter cloacae WH42T harboring qnrA gene by agar dilution method. The test is classed as functional.
The test system of test [13] is Enterobacter cloacae. In words: Antimicrobial activity against aac(6')-Ib-cr-positive Enterobacter cloacae FJ63 harboring GyrA S83I, GyrA D87A, ParC S80I mutant, wild-type GyrB and qnrS genes by agar dilution method. In kind it is functional.
In test [14] the test system is Klebsiella pneumoniae. In words: Antimicrobial activity against aac(6')-Ib-cr-positive Klebsiella pneumoniae GZ40 harboring GyrA S83I, ParC S80I mutant, wild-type GyrB and qnrB genes by agar dilution method in presence of clavulanic acid. In kind it is functional. In a few lines:
as §1

In test [15] the test system is Escherichia coli. In words: Antimicrobial activity against Escherichia coli J53 harboring wild-type GyrA, ParC, GyrB genes by agar dilution method.
Test [16] has as its system Citrobacter freundii. In words: Antimicrobial activity against aac(6')-Ib-cr-positive Citrobacter freundii JN1T by agar dilution method in presence of clavulanic acid. The test is classed as functional. In a few lines:
(§4)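 Transconjugants came from conjugation of qnr and/or aac(6')-Ib-cr-carrying donors with azide-resistant E. coli J53. […] MICs were determined by CLSI agar dilution (M7-A7) and interpreted by M100-S17.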

The test system of test [17] is Escherichia coli. In words: Antimicrobial activity against aac(6')-Ib-cr-negative Escherichia coli PU12 harboring GyrA S83L mutant, wild-type GyrB, ParC and qnrS genes by agar dilution method in presence of clavulanic acid. In kind it is functional. In a few lines: as §3
The test system of test [18] is Enterobacter cloacae. In words: Antimicrobial activity against aac(6')-Ib-cr-positive Enterobacter cloacae FJ63 harboring GyrA S83I, GyrA D87A, ParC S80I mutant, wild-type GyrB and qnrS genes by agar dilution method in presence of clavulanic acid. In kind it is functional. In a few lines: as §2
The subject of test [19] is Escherichia coli. In words: Antimicrobial activity against aac(6')-Ib-cr-negative Escherichia coli PU12T harboring wild-type GyrA, GyrB, ParC and qnrS genes by agar dilution method. In kind it is functional. In a few lines:
as §2

For test [20], the system named is Escherichia coli. In words: Antimicrobial activity against aac(6')-Ib-cr-negative Escherichia coli PU12T harboring wild-type GyrA, GyrB, ParC and qnrS genes by agar dilution method in presence of clavulanic acid. In kind it is functional. In a few lines: as §4
The test system of test [21] is Klebsiella pneumoniae. The test can be described thus: Antimicrobial activity against aac(6')-Ib-cr-positive Klebsiella pneumoniae JN41 harboring GyrA S83I, ParC S80I mutant, wild-type GyrB and qnrB genes by agar dilution method. The test is classed as functional. A digest of the protocol: (§5)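 MICs were determined on clinical isolates by CLSI agar dilution (M7-A7) and interpreted against CLSI M100-S17 breakpoints.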

For test [22], the system named is Enterobacter cloacae. In words: Antimicrobial activity against aac(6')-Ib-cr-negative Enterobacter cloacae SH39T harboring qnrA gene by agar dilution method in presence of clavulanic acid. In kind it is functional. In a few lines: as §4
Test [23] relates to Enterobacter cloacae. The test can be described thus: Antimicrobial activity against aac(6')-Ib-cr-negative Enterobacter cloacae FJ67 harboring […] and qnrS genes by agar dilution method. In kind it is functional.
In test [24] the test system is Enterobacter cloacae. In words: Antimicrobial activity against aac(6')-Ib-cr-negative Enterobacter cloacae FJ67 harboring […] and qnrS genes by agar dilution method in presence of clavulanic acid. The test is classed as functional. A digest of the protocol:
as §2

In test [25] the test system is Klebsiella pneumoniae. The test can be described thus: Antimicrobial activity against aac(6')-Ib-cr-positive Klebsiella pneumoniae JN132T harboring qnrB gene by agar dilution method. The test is classed as functional. A digest of the protocol: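 Transconjugants were made by conjugating a qnr/aac(6')-Ib-cr donor with azide-resistant E. coli J53. Selection used Trypticase soy agar with sodium azide 150 µg/ml and sulfamethoxazole 180 µg/ml. […] MICs were read by CLSI agar dilution (M7-A7) and interpreted per M100-S17.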

Test [26] deals with Citrobacter freundii. In words: Antimicrobial activity against aac(6')-Ib-cr-positive Citrobacter freundii PU55T harboring wild-type GyrA, ParC, GyrB and qnrA genes by agar dilution method in presence of clavulanic acid. In kind it is functional. A digest of the protocol:
as §4

The subject of test [27] is Enterobacter cloacae. In words: Antimicrobial activity against aac(6')-Ib-cr-negative Enterobacter cloacae FJ61 harboring GyrA S83I, GyrA D87A, ParC S80I mutant, wild-type GyrB and qnrS genes by agar dilution method. The test is classed as functional.
The test system of test [28] is Citrobacter freundii. The test can be described thus: Antimicrobial activity against aac(6')-Ib-cr-negative Citrobacter freundii JN64T harboring qnrA gene by agar dilution method. The test is classed as functional. A digest of the protocol:
as §2

Test [29] concerns Klebsiella pneumoniae. The test can be described thus: Antimicrobial activity against aac(6')-Ib-cr-positive Klebsiella pneumoniae SY26 harboring GyrA S83I, ParC S80I mutant, wild-type GyrB and qnrB genes by agar dilution method. The test is classed as functional. A digest of the protocol: as §5
Test [30] concerns Enterobacter cloacae. The test can be described thus: Antimicrobial activity against aac(6')-Ib-cr-negative Enterobacter cloacae GZ51 harboring qnrA gene by agar dilution method. The test is classed as functional.

What is called MIC is the smallest concentration in the dilution series that meets the test's criterion for growth inhibition. `CCN1CCN(C(=O)N[C@@H](C(=O)N[C@@H]2C(=O)N3[C@@H]2SC(C)(C)[C@@H]3C(=O)O)c2ccccc2)C(=O)C1=O` [PIPERACILLIN]: the MIC in the test on Klebsiella pneumoniae [1] worked out at 4 µg/mL; in the test with Klebsiella pneumoniae [2], 1 µg/mL; in the test on Citrobacter freundii [3], 64 µg/mL; in the test on Klebsiella pneumoniae [4], 4 µg/mL; with Enterobacter cloacae [5], 8 µg/mL; with Escherichia coli [6], 1 µg/mL. The values for the MIC in the test on Citrobacter freundii [7] and with Citrobacter freundii [8] were 1 µg/mL and 4 µg/mL, respectively.
On to `CO/N=C(\C(=O)N[C@@H]1C(=O)N2C(C(=O)O)=C(COC(C)=O)CS[C@H]12)c1csc(N)n1` [CEFOTAXIME], for which the MIC against Citrobacter freundii [9] was above 256 µg/mL; with Citrobacter freundii [10] it was 0.125 µg/mL (≈ 0.274 µM); in the test on Citrobacter freundii [11] it was 128 µg/mL; with Enterobacter cloacae [12], 8 µg/mL (≈ 17.6 µM); in the test with Enterobacter cloacae [13], above 256 µg/mL; in the test with Klebsiella pneumoniae [14], 0.5 µg/mL. For the same molecule, the MIC amounted to 0.032 µg/mL (≈ 0.0703 µM) in the test with Escherichia coli [15]; 0.032 µg/mL with Citrobacter freundii [16]; 0.032 µg/mL in the test on Escherichia coli [17]; 1 µg/mL in the test with Enterobacter cloacae [18]; 16 µg/mL (≈ 35.1 µM) in the test with Escherichia coli [19]; 0.032 µg/mL in the test with Escherichia coli [20]. In addition, the MIC against Klebsiella pneumoniae [21] is 32 µg/mL (≈ 70.3 µM); in the test on Enterobacter cloacae [22], 0.032 µg/mL; in the test on Enterobacter cloacae [23], 256 µg/mL (≈ 562 µM); in the test with Enterobacter cloacae [24] it was 0.25 µg/mL; against Klebsiella pneumoniae [25], 32 µg/mL (≈ 70.3 µM); in the test with Citrobacter freundii [26], 0.032 µg/mL. The MIC was found to be 256 µg/mL (≈ 562 µM) with Enterobacter cloacae [27], 16 µg/mL (≈ 35.1 µM) with Citrobacter freundii [28], 8 µg/mL (≈ 17.6 µM) against Klebsiella pneumoniae [29] and 64 µg/mL (≈ 141 µM) against Enterobacter cloacae [30].
